Screens deposited in PubChem by several laboratories.
Only some compounds are listed: those with a hit (about 1.5% of all), similar ones and a draw of the others.
PKA-R2B activ – activators of PKA-R2B holoenzyme, primary screen, biochemical, fluorescence polarization, Cy5-IP20, human | cAMP-dependent protein kinase catalytic subunit beta (Homo sapiens) + cAMP-dependent … | activation, % at 11.4 µM | 0.079% of 340,000 active | PKA-R2B holoenzyme dissociation; R2B truncated from residue 108, S112A mutant; 0% DMSO only, 100% 113 µM cGMP;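 active = activation above a cutoff set at the mean over all compounds plus 3 SD, cut at about 18% in these data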;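 also: higher means more holoenzyme dissociation and a rise in polarization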
PKA-R1A act – activators of PKA-R1A holoenzyme, primary screen, biochemical, fluorescence polarization, Cy5-IP20, bovine R1A, mouse PKAc. cAMP-dependent protein kinase type I-alpha regulatory subunit (Bos taurus) + …. PKA-R1A dissociation; scaled: DMSO 0%, 113 µM cGMP 100%. activation, % at 11.4 µM. 0.083% of 340,000 active. AID 504707, 2011;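 active = percent activation above the mean of all tested compounds plus 3 SD, cut at about 19% in these data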;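 also: higher means more PKAc released from R1A so a rise in polarization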
Rin1 Abl inh – inhibitors of Rin1-Abl protein binding, primary screen, biochemical, TR-FRET | inhibition, % at 7.35 µM | Tyrosine-protein kinase ABL1 (Homo sapiens) + Ras and Rab interactor 1 (Homo sapiens), … | 0.4% of 360,000 active; in the data active = inhibition above about 5%, passing the limit was not always enough
Tb MetRS inh – T. brucei MetRS inhibitors, primary screen, biochemical, luminescence; purified T. brucei MetRS, ATP depletion, Kinase-Glo luminescence; inhibition, % at 11.9 µM; 0.4% of 360,000 active; AID 624268, 2012;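 active = inhibition above a per-plate cutoff of the control wells' mean inhibition plus 3 SD, cut at about 5.5% in these data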
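Test system: purified T. brucei MetRS enzyme. Also added: ATP, methionine and E. coli bulk tRNA substrates. Compound: 11.9 µM single point. Schedule: 15 min enzyme-compound preincubation, 2 h reaction, 10 min detection, 25 °C. Signal: luciferase luminescence of residual ATP, Kinase-Glo. Evaluation: percent inhibition versus plate control medians. Controls: DMSO wells, low control.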
H9c2 protect – cardioprotection against H2O2-induced cell death, primary screen, uHTS, H9c2 cells, ATPLite luminescence | H9c2 cardiomyocytes, H2O2 injury protection, 2 h | protection from H2O2 cell death, % at 20 µM | 0.63% of 360,000 active | AID 588492, 2011;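 active = compounds giving at least 50% protection of heart cells from peroxide-induced death in the single-dose screen, raw or plate-pattern-corrected value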
Rin1-Abl confirm – Rin1-Abl binding inhibitor retest, confirmation, biochemical, TR-FRET. shares compounds with Rin1 Abl inh. purified proteins. inhibition, % at 7.35 µM. 49% of 1,300 active
GFP quench – GFP fluorescence inhibitors and quenchers, artefact control for Rin1-Abl interaction inhibitor project, biochemical. inhibitors/quenchers counterscreen. shares compounds with Rin1 Abl inh. 8.5% of 1,300 active. inhibition, % at 6.75 µM;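 also: ABL1-eGFP fusion protein alone without its partner RIN1-SBP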
GFP quench dose – GFP fluorescence inhibitors and quenchers, dose response, artefact control for Rin1-Abl interaction inhibitor project, biochemical; shares compounds with Rin1 Abl inh; GFP fluorescence interference/quenching counterscreen; 230 tested, under 10 active; IC50, µM; call rule not given here;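 also: ABL1-eGFP fusion protein alone without its RIN1 binding partner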
Numbers stand for hits; n = inactive; x = no result shown. Rule as the data show it, unless noted: active = inhibition above about 6.5%; inactive = the rest.

SMILES | PKA-R2B activ | PKA-R1A act | Rin1 Abl inh | Tb MetRS inh | H9c2 protect | Rin1-Abl confirm | GFP quench | others
C=CCOc1ccc(Br)cc1CNC(C)(C)C | n | n | n | n | n | x | x
O=C(COC(=O)c1cccnc1)Nc1ccc(F)cc1 | n | n | 5.7 | n | n | n | n
Cc1ccc(-c2[nH]c3cc(C(=O)NCCCn4ccnc4)ccc3c(=O)c2O)cc1 | n | n | 18.7 | n | n | 10.7 | 11.2
COc1ccc(C(CNC(=O)c2[nH]c(C)c(C(C)=O)c2C)N2CCOCC2)cc1 (stereo unspecified) | n | n | n | n | n | x | x
O=C(c1ccc(Cl)c(Cl)c1)N1CCC(=O)N(C(COCc2cccc(C(F)(F)F)c2)Cc2ccccc2)CC1 (stereo unspecified) | n | n | 23.4 | n | n | 23.9 | n
COc1cc(CNCCc2ccc(F)cc2)ccc1OCc1ccc(Cl)nc1 | n | n | 12 | n | n | 11 | n
CCN(C(=O)COC(=O)CCC(=O)c1cccs1)c1c(N)n(Cc2ccccc2)c(=O)[nH]c1=O | n | n | n | n | n | x | x
COc1ccc(S(=O)(=O)N2CCCC2CNC(=O)C(=O)NCc2ccc3c(c2)OCO3)cc1 (stereo unspecified) | n | n | n | n | n | x | x
O=C(c1cc(Cl)nc2ccccc12)N1CCN(S(=O)(=O)c2cccc(F)c2)CC1 | n | n | n | n | n | x | x
O=C(Cn1nc(-c2ccccc2)ccc1=O)Nc1ccc(N2CCN(C(=O)c3cccs3)CC2)cc1 | n | n | n | n | n | x | x
Cc1cc2oc(=O)cc(CSc3nc(N)cc(N)n3)c2cc1C(C)C | n | n | n | n | n | x | x
N#CCCN(C(=O)COC(=O)c1ccc2c(=O)n3c(nc2c1)CCC3)c1ccccc1 | n | n | 12.0 | n | n | n | n
COc1ccc(C2C(C(=O)N3CCN(c4ccccn4)CC3)CCC(=O)N2c2ccc(OC)cc2)cc1 (stereo unspecified) | n | n | 7.5 | n | n | n | n
O=C(CCN1CCN(c2ccccc2)CC1)N/N=C/c1ccc(O)c(O)c1O | n | n | 18.7 | n | n | 50.6 | 13.2
COc1cc(C(=O)Nc2ccc(S(=O)(=O)N3CCOCC3)cc2)c([N+](=O)[O-])cc1OC | n | n | 11.1 | n | n | n | n
CC(=O)Nc1nc(C)c(-c2csc(Nc3ccc(O)cc3)n2)s1 | n | n | n | n | n | x | x
Cc1[nH][nH]c(=O)c1C(c1c(C)[nH][nH]c1=O)c1cn(Cc2ccc(Cl)c(Cl)c2)c2ccccc12 | n | n | 14 | n | n | n | n
Cc1ccc(NC(=O)c2ccc(OC(=O)COc3ccc(Cl)cc3C)cc2)cc1 | n | n | n | n | n | x | x
Cc1ccc(NC(=O)c2nc[nH]c2C(=O)NCCCCNC(=O)c2[nH]cnc2C(=O)Nc2ccc(C)cc2)cc1 | n | n | n | n | n | x | x
O=C(COC(=O)c1ccc2c(c1[N+](=O)[O-])C(=O)c1ccccc1C2=O)NC1CC1 | n | n | n | n | n | x | x
Cc1cc(-c2nn(-c3ccccc3F)cc2CN2CCCC(O)C2)c(C)s1 (stereo unspecified) | n | n | 5.7 | n | n | n | n
CC(=O)OC[C@H]1O[C@@H](n2ccc(=O)[nH]c2=S)C(OC(C)=O)C1OC(C)=O (stereo partly specified) | n | n | 12.2 | n | n | 9.3 | n
CCCc1cc(=O)oc2cc3occ(C)c3cc12 | n | n | n | n | n | x | x
Nc1c(N(Cc2ccccc2)C(=O)COc2ccc(F)cc2Cl)c(=O)[nH]c(=O)n1Cc1ccccc1 | n | n | n | n | n | x | x
COc1ccc(S(=O)(=O)N2CCCCCC2)cc1C(=O)Nc1ccc(C(=O)N(C)C)cc1 | n | n | 37.8 | n | n | 43.1 | n | GFP quench dose=n
SMILES | PKA-R2B activ | PKA-R1A act | Rin1 Abl inh | Tb MetRS inh | H9c2 protect | Rin1-Abl confirm | GFP quench | others
COc1ccccc1OCC(=O)Nc1nonc1NC(=O)COc1ccccc1OC | n | n | n | n | n | x | x
CC(=O)c1cccc(NC(=O)C2(C)Cc3c(-c4cccc(C(N)=O)c4)ccnc3O2)c1 (stereo unspecified) | x | x | 8.2 | n | n | 11.8 | n
Cc1ccc(S(=O)(=O)c2nnn3c2nc(N2CCOCC2)c2ccccc23)c(C)c1 | n | n | 46 | n | n | 30 | n
Cc1cc(C)nc(SCC(=O)Nc2ccc(S(=O)(=O)N3CCCCC3)cc2)n1 | n | n | 6.3 | n | n | n | n
COc1cc(CNCCc2ccccc2F)ccc1OCc1ccc(Cl)nc1 | n | n | 7.5 | n | n | 7.2 | n
O=C(CNC(=O)c1ccco1)NCC(=O)OCc1ccc(Cl)cc1Cl | n | n | n | n | n | x | x
CC(NC(=O)N1CCN(c2ccccc2F)CC1)c1ccc(F)c(F)c1 (stereo unspecified) | n | n | n | n | n | x | x
O=C(N/N=C/c1ccccc1)c1cc(-c2ccc3c(c2)OCO3)n[nH]1 | n | n | n | n | n | x | x
CS(=O)(=O)c1ccc(C(=O)Nc2cc(S(C)(=O)=O)ccc2Cl)cc1 | n | n | n | n | n | x | x
CC(=O)NS(=O)(=O)c1ccc(NS(=O)(=O)c2ccc(F)cc2)cc1 | n | n | 5.8 | n | n | n | n
COc1ccc2ncc(S(=O)(=O)c3ccccc3)c(N3CCC4(CC3)OCCO4)c2c1 | n | n | 8.2 | n | n | n | n
O=C(Cc1csc(N2CCOCC2)n1)N/N=C/c1ccc(O)c(O)c1O | n | n | 29.6 | n | n | 27.9 | 9.0
Cc1ccc(N=C2NC(=O)C(CC(=O)NCc3ccccc3)S2)cc1C (stereo unspecified) | n | n | 8.9 | n | n | n | n
CC(C)n1cc(CN2CCC(C(=O)Nc3cccc(-c4cscn4)c3)CC2)cn1 | n | n | 11 | n | n | 24 | n | GFP quench dose=n
CN1CCCN(c2cc(-c3ccc4ccccc4c3)nc3ccnn23)CC1 | x | x | 12.6 | n | n | 12.3 | 11.6
O=C(NNC(=O)c1cc(-c2ccccc2)nc2ccccc12)Nc1cccc(Cl)c1 | n | n | n | n | n | x | x
CC[C@@H]1[C@H]2CCCC(=O)N3CC[C@@H](C[C@@H]1Nc1ccccc1)[C@@H]23 | n | n | n | n | n | x | x
COC(=O)c1ccccc1NC(=O)CN1C(=O)c2ccccc2C1=O | x | x | n | n | n | x | x
